Results on three compounds are retold here after ChEMBL document CHEMBL2169771, “Mechanistic aspects of the photodynamic inactivation of Candida albicans induced by cationic porphyrin derivatives” (Eur J Med Chem, 2012).

Experiment [1] deals with Nucleic Acid. Nature of the experiment: Binding affinity to calf thymus DNA assessed as DNA cleavage at 20 uM after 5 hrs irradiation by agarose gel electrophoresis. To be noted: Bos taurus. The format is nucleic-acid assay. In a few lines:
(§1)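 Calf thymus DNA (1.3 × 10^-4 M, base pairs) was mixed with 20 µM sensitizer in TE buffer (10 mM Tris-HCl, 1 mM EDTA, pH 7.6). Mixtures were irradiated in open tubes with visible light (90 mW/cm²) at room temperature for 1–5 h; dark controls were included. Samples were run on 1% agarose in TBE at 2.9 V/cm for 2 h.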

Experiment [2] has as its system Candida albicans. As to the kind of experiment: Photocytotoxicity against Candida albicans PC31 assessed as release of intracellular DNA and protein at 5 uM preincubated for 30 mins in dark followed by irradiation measured after 30 mins by UV-vis spectroscopic analysis. The format is functional, organism-based. An outline of the steps: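 PC31 cells (~10^7 CFU/mL in 2 mL PBS) were incubated with 5 µM porphyrin for 30 min in the dark, then irradiated 30 min with visible light (162 J/cm²). After centrifugation at 13,000 rpm for 5 min, supernatants were scanned by UV–visible spectroscopy, with absorbance at 260 nm taken as the release read-out. Freeze–thaw lysis in liquid nitrogen gave the positive control.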

The subject of experiment [3] is Nucleic Acid. Nature of the experiment: Binding affinity to Candida albicans PC31 DNA assessed as genomic DNA cleavage at 5 uM preincubated for 30 mins in dark followed by irradiation measured after 30 mins by agarose gel electrophoresis. The format is nucleic-acid assay. In a few lines:
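PC31 cells (~10^7 CFU/mL in PBS) received 5 µM sensitizer for 30 min at 37 °C in the dark, then 30 min visible light (162 J/cm²). Genomic DNA was extracted with a commercial kit immediately after irradiation. It was run on 1% agarose in TBE (pH 8) at 2.9 V/cm for 2 h beside an irradiated control.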

Experiment [4] deals with Candida albicans. As to the kind of experiment: Photocytotoxicity against Candida albicans PC31 assessed as change in cell morphology at 5 to 10 uM preincubated for 30 mins in dark followed by irradiation measured after 30 mins by transmission electron microscopy. Format: functional, organism-based. In a few lines: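 PC31 suspensions (~10^7 CFU/mL) were given 5 or 10 µM sensitizer for 30 min in the dark at 37 °C, then irradiated 30 min with visible light (162 J/cm²). Cells were fixed in 4% formaldehyde/2% glutaraldehyde in 0.1 M cacodylate for 2 h, then post-fixed in 1% OsO4. They were acetone-dehydrated, Araldite-embedded, cut at 80–100 nm, stained with uranyl acetate and lead citrate, and imaged by TEM.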

Experiment [5] relates to Nucleic Acid. Nature of the experiment: Binding affinity to calf thymus DNA by spectrophotometric analysis. The format is nucleic-acid assay. Particulars: Bos taurus. In a few lines: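 Absorbance titration: concentrated calf thymus DNA stock was added to ~2 µM porphyrin in PBS. Apparent KDNA was calculated from the Soret-maximum absorbance change, assuming 1:1 stoichiometry and DNA in large excess, via a double-reciprocal fit (1/ΔA vs 1/[DNA]). Three separate experiments, mean ± SD.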

Experiment [6] has as its system Candida albicans. Nature of the experiment: Antifungal activity against 10^7 CFU/mL Candida albicans PC31 assessed as cell survival at 5 uM preincubated for 30 mins in dark followed by irradiation measured after 30 mins. Format: functional. An outline of the steps: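 C. albicans PC31 grown overnight in Sabouraud broth at 37 °C to stationary phase, then resuspended in 10 mM PBS pH 7.0 at ~10^7 CFU/mL. Incubated with 5 µM porphyrin for 30 min in the dark at 37 °C. Irradiated 30 min with visible light from a 150 W lamp, water-filtered (fluence 162 J/cm²). CFU counted on Sabouraud agar after ~48 h at 37 °C, plated in triplicate. Three separate experiments, mean ± SD.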

Experiment [7] has as its system Candida albicans. As to the kind of experiment: Antifungal activity against 10^6 CFU/mL Candida albicans PC31 assessed as cell survival at 5 uM preincubated for 30 mins in dark followed by irradiation measured after 30 mins. The format is functional.
The test system of experiment [8] is Nucleic Acid. As to the kind of experiment: Binding affinity to calf thymus DNA assessed as DNA cleavage at 20 uM after 1 hr irradiation by agarose gel electrophoresis. Format: nucleic-acid assay. To be noted: Bos taurus. In a few lines: as §1
Experiment [9] has as its system Nucleic Acid. As to the kind of experiment: Binding affinity to calf thymus DNA assessed as DNA cleavage at 20 uM by agarose gel electrophoresis in absence of irradiation. The format is nucleic-acid assay. Particulars: Bos taurus. In a few lines: as §1
Experiment [10] relates to Candida albicans. As to the kind of experiment: Antifungal activity against 10^7 CFU/mL Candida albicans PC31 preincubated for 30 mins in dark followed by irradiation measured after 30 mins. Format: functional, organism-based. Particulars: PC31, light or radiation study. In a few lines:
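IC50 was derived from PBS suspensions of PC31 (~10^7 CFU/mL) treated with 0.1–10 µM porphyrin for 30 min in the dark at 37 °C. Cells were then irradiated for 30 min with water-filtered visible light from a 150 W lamp. Survival was counted as CFU on Sabouraud agar after ~48 h at 37 °C.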

The subject of experiment [11] is Nucleic Acid. As to the kind of experiment: Binding affinity to calf thymus DNA assessed as DNA cleavage at 20 uM after 2 hrs irradiation by agarose gel electrophoresis. The format is nucleic-acid assay. Particulars: Bos taurus. An outline of the steps: as §1
The test system of experiment [12] is Nucleic Acid. As to the kind of experiment: Binding affinity to calf thymus DNA assessed as reduction in electrophoretic DNA mobility at 20 uM after 1 to 5 hrs irradiation by agarose gel electrophoresis. The format is nucleic-acid assay. Particulars: Bos taurus. In a few lines:
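Calf thymus double-stranded DNA (1.3 × 10^-4 M, in base pairs) mixed with 20 μM sensitizer in TE buffer (10 mM Tris-HCl, 1 mM EDTA, pH 7.6). Irradiated with visible light (90 mW/cm²) at room temperature for 1, 2, 3, 4 or 5 h. Samples then run on 1% agarose gels in TBE buffer (pH 8) at 2.9 V/cm for 2 h. Controls: DNA alone, DNA with sensitizer in dark, irradiated DNA.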

Activity calls are given as the source filed them. The rule behind the calls is not given here.

For `C[N+](C)(C)c1ccc(-c2c3nc(c(-c4ccc([N+](C)(C)C)cc4)c4ccc([nH]4)c(-c4ccc([N+](C)(C)C)cc4)c4nc(c(-c5ccc(C(F)(F)F)cc5)c5ccc2[nH]5)C=C4)C=C3)cc1`, the figures for the Activity in [1] and in [8] were 50% and 19.7%, respectively. Also, the outcome in experiment [2], in [3] and in experiment [9] was inactive. In addition, the result in experiment [4] was Active. Also, the Kapp in experiment [5] was found to be 6.7 ×10⁵ /M. Besides, the log10CFU/ml is listed as 3.5 in experiment [6] and 5 in experiment [7]. For the same compound, the IC50 – broadly, the concentration needed to halve the response being measured – in experiment [10] is 160 nM.
`C[N+](C)(C)c1ccc(-c2c3nc(c(-c4ccc([N+](C)(C)C)cc4)c4ccc([nH]4)c(-c4ccc([N+](C)(C)C)cc4)c4nc(c(-c5ccc([N+](C)(C)C)cc5)c5ccc2[nH]5)C=C4)C=C3)cc1`: the Activity is over 90% in experiment [11] and 59.3% in [8]. Further, the outcome in experiment [2] and in experiment [3] was inactive. Also, the outcome in experiment [4] was Active. In experiment [5], this compound came in with a Kapp of 7.5 ×10⁵ /M. Also, the log10CFU/ml in experiment [6] was 3.5; in [7] it was 5. In [10], this compound gave an IC50 of 230 nM.
In the case of `C[n+]1ccc(-c2c3nc(c(-c4cc[n+](C)cc4)c4ccc([nH]4)c(-c4cc[n+](C)cc4)c4ccc([nH]4)c(-c4cc[n+](C)cc4)c4nc2C=C4)C=C3)cc1` [TMPYP4], the result in experiment [2] and in experiment [3] was inactive. The result in experiment [4] and in experiment [12] was Active. This compound gave a Kapp in experiment [5] of 4.4 ×10⁵ /M. The log10CFU/ml came out at 3.5 in experiment [6] and 5 in [7]. The compound further gave a half-maximal inhibitory concentration (IC50) in experiment [10] of 410 nM.
